# Rows were chosen to be rich in hits. Some 2.5% of all compounds tested hit in one or more screens of this group.
# MsrA inhibitor: bovine MsrA enzyme inhibitors, primary screen, biochemical, absorbance, HTS; inhibition, % at 15.5 µM; actives 0.75% (n = 360,000); Methionine sulfoxide reductase A (Bos taurus); purified bovine MsrA, absorbance read-out; in the data active means inhibition above about 4.5%
# GalR3 antagonist: GalR3 antagonists in HEK293 cells, primary screen, cell-based, fluorescence readout. Galanin receptor type 3 (Homo sapiens), O60755. HEK293 GalR3-CNG cAMP membrane potential fluorescence; galR3 body fused to GalR1 C-terminus. inhibition, % at 3 µM. actives 0.44% (n = 360,000). AID 651719, 2012;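 active means inhibition above the screen-wide average plus 3 SD, cut at about 13% in these data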;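 further: forskolin and galanin both at EC90 stimulate the cells; cAMP rise reported by CNG channel membrane potential dye signal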
# NR2E3 ag-1: NR2E3 agonists in two-hybrid cells, primary screen, cell-based, luminescence, CHO-S, Gal4-NCOR/VP16-NR2E3. luciferase. inhibition of corepressor binding, % at 3.98 µM. actives 0.35% (n = 360,000);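 active means inhibition above the mean of all tested compounds plus 3 SD, cut at about 70% in these data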;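 further: higher means lower luciferase signal from less NR2E3 corepressor binding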
# Target sequence (Q9Y5X4 whole entry, looked up, the tested form may be a part): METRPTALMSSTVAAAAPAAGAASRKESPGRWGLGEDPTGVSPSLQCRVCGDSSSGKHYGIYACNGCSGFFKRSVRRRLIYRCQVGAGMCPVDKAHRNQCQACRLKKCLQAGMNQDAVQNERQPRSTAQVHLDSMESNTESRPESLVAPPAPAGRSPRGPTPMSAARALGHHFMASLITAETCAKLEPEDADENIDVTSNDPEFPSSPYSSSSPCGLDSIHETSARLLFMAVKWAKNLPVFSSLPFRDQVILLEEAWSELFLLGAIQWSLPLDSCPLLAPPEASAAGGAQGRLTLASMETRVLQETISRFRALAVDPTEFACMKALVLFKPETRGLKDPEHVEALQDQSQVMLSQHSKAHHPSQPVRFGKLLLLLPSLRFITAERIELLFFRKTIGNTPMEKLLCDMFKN
# bovine MsrA act: bovine MsrA enzyme activators, primary screen, biochemical, absorbance, HTS; Methionine sulfoxide reductase A (Bos taurus); purified bovine MsrA, absorbance read-out; actives 0.3% (n = 360,000); activation, % at 10.6 µM; in the data active means activation above about 7.5%
# NR2E3 ag-2: inhibitors of NR2E3-RetCOR corepressor binding, primary screen, NR2E3 agonist project, biochemical, TR-FRET, GST-NR2E3, biotin-RetCOR; inhibition of corepressor binding, % at 4.78 µM; 1536-well; AID 2300, 2010; actives 0.12% (n = 320,000);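 active means percent inhibition above the cutoff of mean plus 3 SD of all tested compounds, set per screening campaign, cut at about 20% in these data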
#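 Format: 1536-well format; test system: GST-NR2E3 and biotin-RetCOR proteins; read-out basis: percent inhibition of TR-FRET ratio; timing: 5 h incubation at 4 °C; detection: time-resolved FRET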
# NadD block: inhibitors of S. aureus NadD, primary screen, biochemical, colorimetric, uHTS | Nicotinate-nucleotide adenylyltransferase NadD (Staphylococcus aureus N315) | purified NadD enzyme, colorimetric absorbance read-out | inhibition, % at 20 µM | actives 0.78% (n = 360,000); in the data active means inhibition above about 26%
# GalR3 antag conf: GalR3 antagonist hit confirmation, cell-based, fluorescence, triplicate; shares compounds with GalR3 antagonist; HEK293 GalR3 CNG cAMP biosensor, membrane potential fluorescence; galR3 fused to GalR1 carboxy tail; challenged with forskolin and galanin at EC90; inhibition, % at 3 µM; actives 59% (n = 1,600);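 active means inhibition above the primary screen's cutoff, the mean inhibition of all screened compounds plus 3 SD, cut at about 13% in these data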
# CNG parental: nonspecific cAMP agonists in parental HEK-CNG cells, counter-screen for GalR3 antagonist project, cell-based, fluorescence, high throughput; shares compounds with GalR3 antagonist; HEK293-CNG parental cells, cAMP membrane potential fluorescence; normalised: DMSO wells 0%, forskolin wells 100%; activation, % at 3 µM; actives 10% (n = 1,600); in the data active means activation above about 1.3%
# Hits are given with their value; - = inactive; . = no result shown.
SMILES,MsrA inhibitor,GalR3 antagonist,NR2E3 ag-1,bovine MsrA act,NR2E3 ag-2,NadD block,GalR3 antag conf,CNG parental
O=S(=O)(c1ccc2c(c1)OCCO2)N1CCN(c2ncnc3sccc23)CC1,-,100,87,-,-,-,111,-
CCOC(=O)C1CCCN(Cc2ccc(-c3ccccc3)cc2)C1 (stereo not given),-,-,-,-,-,-,.,.
O=C(Cc1nc2ccccc2[nH]1)c1ccc(Cl)cc1,-,-,-,-,-,-,.,.
COc1ccccc1N1CCN(C(=O)c2ccc3nc(-c4ccco4)c(-c4ccco4)nc3c2)CC1,-,-,-,-,-,-,.,.
Cc1cccc(OC(=O)c2sc(Cl)nc2C)c1,-,-,-,-,-,-,.,.
COc1ccc(/C=C2\Sc3ccc(C(=O)N4CCN(Cc5ccccc5)CC4)cc3N(C)C2=O)cc1OC,-,60,-,-,-,-,106,-
COc1ccc(-c2ccc3oc(-c4ccc(OC)cc4)c(C#CCO)c3c2)cc1,-,95,-,-,-,-,110,-
Cc1[nH]c(=O)c(C#N)cc1-c1ccccc1,-,20,-,-,-,-,20,-
CCOc1ccc(-n2c(-c3ccccc3)c[n+]3c2CCCCC3)cc1,-,51,-,-,-,-,78,-
COc1cc2c(cc1OC)-c1cc(N3CCCc4ccccc43)nc(=O)n1CC2,-,47,-,-,-,-,60,-
CCN(CC(=O)Nc1ccc(NC(C)=O)cc1)C(=O)/C=C/c1cn(Cc2ccccc2)nc1-c1cccnc1,-,-,-,-,-,-,.,.
O=C(NCC1CC1)c1ccc(Nc2nc3ccc(Br)cc3[nH]2)cc1,-,-,-,-,-,-,.,.
CCOc1nc(C#N)nc(N2CCCCC2)n1,-,95,-,-,.,-,108,-
COc1ccc2[nH]c(O)c(N=NC(=N)N)c2c1,-,14,-,-,-,-,-,-
CCN(CC)S(=O)(=O)c1ccc(N2CCCC2)c(NC(=O)Cc2cc(OC)c(OC)c(OC)c2)c1,-,19,-,-,-,-,-,-
O=C(NCCc1ccccc1)c1nnc(CS(=O)(=O)c2ccccc2)o1,-,.,-,-,-,-,.,.
COc1ccc(NC(=O)Cn2nc(C(=O)O)c3ccccc3c2=O)cc1Cl,-,13,-,-,-,-,-,-
N#Cc1c(Nc2ccc(F)cc2)sc(C(=O)c2ccccc2)c1N,-,-,-,-,-,-,.,.
O=C(CSc1nc2ccccc2s1)Nc1ccc(N2CCOCC2)c(Cl)c1,-,-,-,-,-,-,.,.
CCn1c(CNC(=O)c2ccccc2F)nnc1SCC(=O)NC1CCCCC1,-,-,-,-,-,-,.,.
N#CCOc1nc(N2CCCCC2)nc(N2CCCCC2)n1,-,-,-,-,-,-,.,.
Cc1cc(C)nc(/N=C(\N)Nc2ccc(OCc3ccccc3)cc2)n1,-,35,-,-,-,-,-,7.8
COc1ccc(CNC(=O)C2CC(c3ccccc3[N+](=O)[O-])=NO2)cc1 (stereo not given),-,-,-,-,-,-,.,.
O=C(Nc1ccccc1)c1ccc(CN2CCc3ccccc3C2)cc1,-,92,-,-,-,-,102,-
COC(=O)CCCC[C@@H]1O[C@H](CCc2ccccc2)CC2=C1C(=O)OC(C)(C)O2,-,-,-,-,.,-,.,.
SMILES,MsrA inhibitor,GalR3 antagonist,NR2E3 ag-1,bovine MsrA act,NR2E3 ag-2,NadD block,GalR3 antag conf,CNG parental
O=C(Nc1ccc(S(=O)(=O)N2CCCCC2)cc1)c1ccc(CN2CCc3ccccc3C2)cc1,-,106,-,-,-,-,105,-
Cc1ccc(NC(=O)CN(C)C(=O)CCCN2C(=O)c3ccccc3C2=O)cc1,-,14,-,-,-,-,-,-
Brc1ccc2[nH]c3c(N4CCc5ccccc5C4)ncnc3c2c1,.,.,.,.,-,.,.,.
N#CC(C#N)C(c1ccsc1)c1c(-c2ccccc2)[nH][nH]c1=O (stereo not given),-,14,-,-,-,-,17,2.8
COc1ccccc1NC(=O)N1CCN(c2cccc(C(F)(F)F)c2)CC1,-,-,-,-,-,-,.,.
COCCCNC(=O)c1cc2cc(Br)ccc2oc1=O,-,34,-,-,-,-,-,-
Cc1ccc(C(=O)NC2(C(F)(F)F)N=C3SCCN3C2=O)cc1 (stereo not given),-,-,-,-,-,-,.,.
Cc1cc(C)nc(/N=C(\N)Nc2ccc(CC(=O)OC(C)C)cc2)n1,-,86,-,-,-,-,58,1.4
O=C1CN(C(=O)c2cccc(Br)c2)c2ccccc2N1,-,-,-,-,-,-,.,.
Cc1oc(-c2ccccc2)cc1C(=O)Nc1cccc(/C=C\C(=O)O)c1,-,71,-,-,-,-,91,-
Cc1cccc(Cl)c1NC(=O)N1CCCN(c2nc3ccc(Cl)cc3s2)CC1,-,82,-,-,-,-,103,-
CN1CCN(NC(=O)CN(C)S(=O)(=O)c2cc(Cl)ccc2Cl)CC1,-,-,-,-,-,-,.,.
Cc1ccccc1N1CCN(S(=O)(=O)c2ccc3oc(=O)ccc3c2)CC1,-,-,-,-,-,-,.,.
C=CCNc1nc2c(c(=O)n(C)c(=O)n2C)n1CCCCCC,-,41,-,-,-,-,83,-
COc1ccccc1NC(=O)c1cc(OC)c(OC)cc1[N+](=O)[O-],-,-,-,-,-,-,.,.
COc1ccc(-c2nn(-c3ccccc3)cc2/C=N/n2cnnc2)cc1OC,-,-,-,-,-,-,.,.
Cc1ccc2cc(C#N)c(N3CCCN(C(=O)c4cnccn4)CC3)nc2c1,-,-,-,-,-,-,.,.
